Positions of bridges follow the written chain, without caps; N, C: chain ends. Residues, ends and D or L forms follow the SMILES beside them.
What was measured:
[1] = Effect on mast cell degranulation in human LAD2 cells assessed as CCL3 release measured after 2 hrs by Luminex bead based assay; format: functional; conditions: for EC50: Homo sapiens, LAD2, 2 h; for Emax: time 2 hrs
Procedure, shortened: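 LAD2 human mast cells in StemPro 34 medium, 0.2×10^6 cells/well. Supernatant CCL3 quantified by Luminex magnetic bead kit.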

[2] = Reversal of LDL uptake in human HepG2 cells for 2 hrs preincubation with PCSK9 followed by LDL addition and measured after 4 hrs by fluorimetry method relative to control; format: functional, cell-based
Procedure, shortened: (§1)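 HepG2 cells seeded 40000/well, serum-starved 24 h in DMEM with 5% LPDS. Human His-PCSK9 (20–50 nM) preincubated 30–60 min at room temperature ± compounds (10 µM to 0.0001 µM, 0.1% DMSO). Cells then exposed 2 h at 37°C. LDL-BODIPY added to 10 µg/mL final for 4 h. Fluorescence read at ex 480/em 520 nm. Expressed as % maximal LDL-BODIPY incorporation; EC50 by non-linear fit.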

[3] = Reversal of LDL uptake in human HepG2 cells at 10 uM for 2 hrs preincubation with PCSK9 followed by LDL addition and measured after 4 hrs by fluorimetry method relative to control; format: functional; conditions: time 6 hrs; procedure, shortened: as §1
[4] = target: Proprotein convertase subtilisin/kexin type 9 (Homo sapiens, UniProt Q8NBP7); test: Binding affinity to human PCSK9 by surface plasmon resonance
Procedure, shortened: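 Recombinant human His-tagged PCSK9 (Gln31–Gln692, HEK293-expressed) at 14 µg/mL amine-coupled onto Ni-NTA chip, ~1000–4000 RU. Buffer 25 mM Tris-HCl, 5 mM CaCl2, 100 mM NaCl, 0.01% P20, pH 7.5, 5% DMSO in running buffer. 25°C. Double-referenced sensorgrams; KD from steady-state equilibrium responses fit to a 4-parameter model, or kinetics fit 1:1.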

[5] = tested on: HepG2; test: Cytotoxicity against human HepG2 cells assessed as reduction in cell viability at 0.4 to 10 uM for 48 hrs by SRB assay; format: toxicity, cell-based; conditions: hepg2, 48 h, dose 0.4-10 µM
Procedure, shortened: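 HepG2 cells seeded 2000/well 24 h before treatment. Compounds at 0.4, 1.1, 3.3 and 10 µM in DMEM, 48 h at 37°C. SRB staining 30 min at 37°C, dye dissolved in 10 mM Tris base, absorbance at 560 nm. Triplicate wells averaged and normalized to untreated cells.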

Chain of Proprotein convertase subtilisin/kexin type 9 (Q8NBP7 31-152 limits assumed): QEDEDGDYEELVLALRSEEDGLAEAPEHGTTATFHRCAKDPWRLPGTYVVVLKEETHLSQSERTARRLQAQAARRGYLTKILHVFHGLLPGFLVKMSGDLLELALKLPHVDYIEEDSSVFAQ
Chain of Proprotein convertase subtilisin/kexin type 9 (Q8NBP7 153-692 limits assumed): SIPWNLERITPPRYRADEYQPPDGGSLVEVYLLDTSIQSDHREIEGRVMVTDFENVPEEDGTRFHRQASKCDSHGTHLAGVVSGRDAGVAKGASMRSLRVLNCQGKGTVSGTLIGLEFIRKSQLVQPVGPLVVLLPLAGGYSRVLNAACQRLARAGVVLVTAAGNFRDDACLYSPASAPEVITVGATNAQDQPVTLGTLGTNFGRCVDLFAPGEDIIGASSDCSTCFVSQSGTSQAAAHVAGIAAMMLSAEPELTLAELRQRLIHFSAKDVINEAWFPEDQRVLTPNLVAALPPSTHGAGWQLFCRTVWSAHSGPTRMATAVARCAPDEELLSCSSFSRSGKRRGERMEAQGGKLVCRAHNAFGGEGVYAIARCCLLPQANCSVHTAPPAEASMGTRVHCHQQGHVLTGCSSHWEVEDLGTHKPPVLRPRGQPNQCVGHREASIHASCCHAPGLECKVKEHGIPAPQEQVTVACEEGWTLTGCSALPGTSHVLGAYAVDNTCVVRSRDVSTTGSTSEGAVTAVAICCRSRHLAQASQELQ

EC50 [1] | EC50 [2] | Kd [4] | Compound | Emax [1] | Activity [3] | Activity [5]
> 5000 nM | 6 µM | 9.7 µM | CC(=O)N[C@H](C(=O)N[C@H](C(=O)N[C@@H](Cc1ccccc1)C(=O)N[C@H](C(=O)N[C@@H](CO)C(=O)N[C@@H](Cc1c[nH]c2ccccc12)C(=O)N[C@@H](CCC(=O)O)C(=O)N[C@@H](CCC(=O)O)C(=O)N[C@@H](Cc1ccc(O)cc1)C(=O)N[C@@H](CC(C)C)C(=O)N[C@@H](CC(=O)O)C(=O)N[C@@H](Cc1c[nH]c2ccccc12)C(=O)N[C@H](C(N)=O)C(C)C)[C@@H](C)O)C(C)C)[C@@H](C)O | 116.7 pg/mL | 56.5% | Non-Toxic
2200 nM | 0.175 µM | 0.006 µM | CC(=O)N[C@@H](Cc1cnc[nH]1)C(=O)N[C@H](C(=O)N[C@@H](Cc1ccccc1)C(=O)N[C@@H](CCCCN)C(=O)N[C@@H](CO)C(=O)N[C@@H](Cc1c[nH]c2ccccc12)C(=O)N[C@H]1CCCCNC(=O)C[C@@H](C(=O)N[C@@H](Cc2c[nH]c3ccccc23)C(=O)N[C@H](C(=O)N[C@@H](CCCCN)C(=O)N[C@@H](CCCCN)C(=O)N[C@@H](CCCCN)C(=O)N[C@@H](CCCCN)C(=O)N[C@@H](CCCCN)C(=O)N[C@@H](CCCCN)C(N)=O)C(C)C)NC(=O)[C@H](CC(C)C)NC(=O)[C@H](Cc2ccc(O)cc2)NC(=O)[C@H](CCC(=O)O)NC1=O)C(C)C (Ac-HVFKSWKEYLDWVKKKKKK-NH2; lactam 7-11) | 1483.2 pg/mL |  | Non-Toxic
